Experimental data: ChEMBL document CHEMBL3351540, “Novel antiproliferative chimeric compounds with marked histone deacetylase inhibitory activity” (ACS Med Chem Lett, 2014)
Calls of active or inactive are those of the source. The rule behind the calls is not given here.

How the values were obtained:
K562 [1] = test: Antiproliferative activity against human K562 cells assessed as growth inhibition after 48 hrs by trypan blue dye exclusion method; type: functional, cell-based; conditions: K562, 48 h
K562 [2] = test: Induction of apoptosis in human K562 cells using annexin-V/PI staining by flow cytometry; type: functional, cell-based
Outline: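 K562 cells treated for 48 h; apoptosis scored by annexin V test. AC50 is the concentration inducing apoptosis in 50% of cells. Triplicate points, SD error bars.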

Histone deacetylase 1 = Histone deacetylase 1 (Homo sapiens, UniProt Q13547); test: Inhibition of human recombinant HDAC1 using modified Boc-Lys(Ac)-AMC MAL as substrate after 1 hr by fluorescent activity assay
Histone deacetylase 1, sequence (Q13547 whole entry): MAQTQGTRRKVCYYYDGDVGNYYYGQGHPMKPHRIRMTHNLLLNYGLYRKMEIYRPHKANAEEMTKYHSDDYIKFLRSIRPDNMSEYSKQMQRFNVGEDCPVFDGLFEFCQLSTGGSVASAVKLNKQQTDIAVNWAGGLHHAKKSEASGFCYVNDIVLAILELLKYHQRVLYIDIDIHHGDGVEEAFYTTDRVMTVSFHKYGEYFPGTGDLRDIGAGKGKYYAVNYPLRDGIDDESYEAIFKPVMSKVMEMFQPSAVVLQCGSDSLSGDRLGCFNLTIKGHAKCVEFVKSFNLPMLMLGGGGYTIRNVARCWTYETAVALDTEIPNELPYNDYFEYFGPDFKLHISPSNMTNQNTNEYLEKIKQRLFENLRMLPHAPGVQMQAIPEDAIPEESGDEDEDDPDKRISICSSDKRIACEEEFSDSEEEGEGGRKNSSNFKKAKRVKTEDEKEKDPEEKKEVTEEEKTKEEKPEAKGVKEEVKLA

MCF7 [3] = test: Cell cycle arrest in human MCF7 cells assessed as block at G2-M phase at 5 uM after 24 to 96 hrs using propidium iodide staining by FACScan flow cytometry; type: functional, cell-based
[4] = Cell cycle arrest in human U937 cells assessed as block at G1 phase at 5 uM after 24 to 96 hrs using propidium iodide staining by FACScan flow cytometry; type: functional, cell-based; conditions: U-937
U-937 [5] = test: Induction of apoptosis in human U937 cells using annexin-V/PI staining after 48 hrs by flow cytometry relative to SAHA; type: functional
Outline: (§1)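 U937 cells treated with 5 μM compound for 48 h, with SAHA at 5 μM as positive control. Apoptosis and necrosis measured by annexin V/PI double staining and flow cytometry. Triplicate points, SD error bars.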

Histone deacetylase 4 = Histone deacetylase 4 (Homo sapiens, UniProt P56524); test: Inhibition of human recombinant HDAC4 using (S)-[5-Acetylamino-1-(2-oxo-4-trifluorometyl-2Hchromen-7-ylcarbamoyl)pentl]carbami acid tert-Butyl Ester as substrate after 1 hr by fluorescent activity assay
Histone deacetylase 4, sequence (P56524 whole entry): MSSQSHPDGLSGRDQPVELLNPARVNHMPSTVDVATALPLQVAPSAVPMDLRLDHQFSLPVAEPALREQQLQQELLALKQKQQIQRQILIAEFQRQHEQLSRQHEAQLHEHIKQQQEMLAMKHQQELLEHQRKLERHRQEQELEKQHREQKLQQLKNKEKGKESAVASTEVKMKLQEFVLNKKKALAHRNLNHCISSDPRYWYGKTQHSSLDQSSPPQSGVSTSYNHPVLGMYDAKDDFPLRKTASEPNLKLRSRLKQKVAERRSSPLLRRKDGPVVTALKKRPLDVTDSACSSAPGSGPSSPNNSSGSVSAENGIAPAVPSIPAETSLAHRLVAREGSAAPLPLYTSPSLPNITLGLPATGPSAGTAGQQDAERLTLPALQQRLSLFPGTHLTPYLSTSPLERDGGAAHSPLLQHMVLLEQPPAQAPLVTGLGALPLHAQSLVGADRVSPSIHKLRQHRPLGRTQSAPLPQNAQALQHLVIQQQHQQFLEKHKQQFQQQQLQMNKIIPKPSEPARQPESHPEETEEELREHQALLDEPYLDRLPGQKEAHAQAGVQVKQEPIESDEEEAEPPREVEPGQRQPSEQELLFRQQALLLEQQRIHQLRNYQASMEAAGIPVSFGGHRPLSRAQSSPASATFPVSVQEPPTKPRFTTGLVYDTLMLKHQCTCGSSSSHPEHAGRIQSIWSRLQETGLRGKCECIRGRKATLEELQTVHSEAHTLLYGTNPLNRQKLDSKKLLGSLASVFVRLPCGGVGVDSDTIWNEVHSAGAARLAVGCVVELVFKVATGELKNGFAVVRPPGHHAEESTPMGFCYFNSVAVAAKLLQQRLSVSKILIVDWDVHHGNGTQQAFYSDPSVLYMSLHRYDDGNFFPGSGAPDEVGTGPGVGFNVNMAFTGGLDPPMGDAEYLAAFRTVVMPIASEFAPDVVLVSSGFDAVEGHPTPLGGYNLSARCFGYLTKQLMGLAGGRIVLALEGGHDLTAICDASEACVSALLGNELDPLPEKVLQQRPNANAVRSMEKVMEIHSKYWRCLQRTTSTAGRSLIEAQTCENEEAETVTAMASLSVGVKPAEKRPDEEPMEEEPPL

[6] = target: T1, Protein deacetylase HDAC6 (Homo sapiens, UniProt Q9UBN7); test: Inhibition of human recombinant HDAC6 using Z-MAL as substrate after 1 hr by fluorescent activity assay
T1 sequence (Q9UBN7 whole entry): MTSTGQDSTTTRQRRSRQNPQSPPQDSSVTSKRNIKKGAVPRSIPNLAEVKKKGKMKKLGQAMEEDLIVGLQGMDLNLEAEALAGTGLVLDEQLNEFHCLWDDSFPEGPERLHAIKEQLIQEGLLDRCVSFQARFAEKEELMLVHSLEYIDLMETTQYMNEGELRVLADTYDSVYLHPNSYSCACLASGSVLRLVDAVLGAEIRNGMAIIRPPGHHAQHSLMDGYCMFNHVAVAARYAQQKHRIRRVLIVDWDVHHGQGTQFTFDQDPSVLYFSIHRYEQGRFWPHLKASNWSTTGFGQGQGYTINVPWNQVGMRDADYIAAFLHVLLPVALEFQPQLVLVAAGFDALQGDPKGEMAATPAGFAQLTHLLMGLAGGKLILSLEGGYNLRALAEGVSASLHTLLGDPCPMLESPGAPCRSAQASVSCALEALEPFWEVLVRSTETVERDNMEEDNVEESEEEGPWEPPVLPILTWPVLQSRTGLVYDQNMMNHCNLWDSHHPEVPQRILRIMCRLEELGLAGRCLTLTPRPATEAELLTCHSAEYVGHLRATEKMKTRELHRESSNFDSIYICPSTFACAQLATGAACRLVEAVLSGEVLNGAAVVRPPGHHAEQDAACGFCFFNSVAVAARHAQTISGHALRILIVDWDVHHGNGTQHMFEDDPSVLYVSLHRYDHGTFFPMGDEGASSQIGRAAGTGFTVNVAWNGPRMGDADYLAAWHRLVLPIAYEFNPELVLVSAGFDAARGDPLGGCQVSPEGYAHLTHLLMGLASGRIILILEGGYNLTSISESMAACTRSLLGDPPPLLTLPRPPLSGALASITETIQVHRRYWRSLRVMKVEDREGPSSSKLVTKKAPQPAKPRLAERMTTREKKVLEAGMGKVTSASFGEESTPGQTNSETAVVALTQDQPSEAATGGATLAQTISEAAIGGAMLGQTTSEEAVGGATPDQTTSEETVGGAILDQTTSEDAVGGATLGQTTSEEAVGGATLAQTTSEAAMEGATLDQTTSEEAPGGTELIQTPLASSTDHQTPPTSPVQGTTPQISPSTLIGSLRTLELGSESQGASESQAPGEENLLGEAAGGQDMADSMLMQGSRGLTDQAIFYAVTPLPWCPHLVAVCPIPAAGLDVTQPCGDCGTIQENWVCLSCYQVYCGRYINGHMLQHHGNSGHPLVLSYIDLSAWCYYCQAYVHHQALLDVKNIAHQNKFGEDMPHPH

MCF7 [7] = test: Antiproliferative activity against human MCF7 cells at 5 uM after 10 hrs by real-time mode analysis; type: functional, cell-based
Outline: (§2)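 Real-time proliferation of MCF-7 cells treated with 5 μM compound, recorded as cell index versus time over 36 h. Doubling time was calculated over the 10−18 h interval.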

MCF7 [8] = test: Antiproliferative activity against human MCF7 cells assessed as reduction in doubling time at 5 uM after 10 to 18 hrs by real-time mode analysis; type: functional, cell-based; outline: as §2
MCF7 [9] = test: Antimigratory activity against human MCF7 cells assessed as reduction in slope values at 5 uM up to 24 hrs by real-time mode analysis; type: functional; parameters: scale not given: the % may be the effect or the level left
Outline: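 MCF-7 cells exposed to 5 μM compound and tracked in real time as cell index versus time over 27 h. Migration was expressed as the slope of the cell index within 24 h.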

K562 [10] = test: Ratio of SAHA AC50 to compound AC50 for human K562 cells using annexin-V/PI staining by flow cytometry; type: functional
MCF7 [11] = test: Cell cycle arrest in human MCF7 cells assessed as block at G2 phase at 5 uM after 24 to 96 hrs using propidium iodide staining by FACScan flow cytometry
[12] = Cell cycle arrest in human U937 cells assessed as block at G1 phase at 5 uM after 24 to 96 hrs using propidium iodide staining by FACScan flow cytometry; conditions: U-937
K562 [13] = test: Cell cycle arrest in human K562 cells assessed as block at G1 phase at 40 uM after 24 hrs using propidium iodide staining by FACScan flow cytometry; type: functional, cell-based
K562 [14] = test: Cell cycle arrest in human K562 cells assessed as block at G2-M phase at 40 uM after 24 hrs using propidium iodide staining by FACScan flow cytometry; type: functional, cell-based
U-937 [15] = test: Induction of apoptosis in human U937 cells using annexin-V/PI staining after 48 hrs by flow cytometry; type: functional, cell-based; outline: as §1

SMILES	IC50 (K562 [1])	IC50 (Histone deacetylase 1)	AC50 (K562 [2])	Activity (K562 [13])	Activity (K562 [14])	other results
COc1cc(/C=C/c2ccc(OC)c(NC(=O)CCCCCCC(=O)NO)c2)cc(OC)c1	0.7 µM	0.8 µM	5 µM	–	–	Activity (MCF7 [3]): Active; Activity [4]: Active; fold change (FC) (U-937 [5]): 2; IC50 (Histone deacetylase 4): 9.8 µM; IC50 [6]: 1.3 µM; Activity (MCF7 [7]): Active; Activity (MCF7 [8]): Active; Activity (MCF7 [9]): 25%; Ratio (K562 [10]): 2; Activity (MCF7 [11]): Active; Activity [12]: Active
Oc1ccc(-c2ccc(-c3cc(O)cc(O)c3)cc2)cc1	–	–	> 50 µM	–	–	–
COc1cc(/C=C\c2ccc(OC)c(N)c2)cc(OC)c1	0.025 µM	–	0.25 µM	–	–	–
COc1cc(/C=C/c2ccc(OC)c(N)c2)cc(OC)c1	2.5 µM	–	20 µM	Active	Active	–
O=C(CCCCCCC(=O)Nc1ccccc1)NO [VORINOSTAT]	–	–	10 µM	Active	Active	Activity (MCF7 [3]): Active; Activity [4]: Active; Activity (U-937 [15]): Active; Activity (MCF7 [8]): Active; Activity (MCF7 [11]): Active; Activity [12]: Active

The next lines start with results.

IC50 (K562 [1])	IC50 (Histone deacetylase 1)	SMILES	AC50 (K562 [2])	Activity (K562 [13])	Activity (K562 [14])	other results
20 µM	8.9 µM	O=C(NO)c1ccc(-c2ccc(-c3cc(O)cc(O)c3)cc2)cc1	> 50 µM	–	–	–
7.5 µM	2.1 µM	COc1cc(/C=C\c2ccc(OC)c(NC(=O)CCCCCCC(=O)NO)c2)cc(OC)c1	40 µM	Active	Active	IC50 (Histone deacetylase 4): 7.6 µM; IC50 [6]: 1.6 µM
6 µM	0.9 µM	O=C(CCCCCNC(=O)c1ccc(-c2ccc(-c3cc(O)cc(O)c3)cc2)cc1)NO	38 µM	–	–	–
2.5 µM	15.7 µM	O=C(CCCCCCNC(=O)c1ccc(-c2ccc(-c3cc(O)cc(O)c3)cc2)cc1)NO	16 µM	–	–	–
